# From ChEMBL document CHEMBL4513216, “Probing the Open Global Health Chemical Diversity Library for Multistage-Active Starting Points for Next-Generation Antimalarials” (ACS Infect Dis, 2020)
# Assay: Toxicity liver stage against HepG2, at 10uM
# Type: cell-based
# Design: test concentration 10 uM, cell line HepG2-A16-CD81EGFP
# Details: human, HepG2-A16-CD81EGFP cells; read-out: INHIBITION
# Procedure, shortened: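 Uninfected HepG2-A16-CD81EGFP cells, 3 × 10^3 per well, 1536-well, plated on prespotted compound at 10 μM final, parasite-free screening media added to match infected plates; puromycin 10 μM positive, DMSO 0.5% negative; run in parallel with 48 h PbLuc assay at 37 °C, 5% CO2; viability by CellTiter-Glo luminescence, normalized to controls.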
row,Structure (SMILES),cytotoxicity at 10 µM
1,O=C(O)c1ccnc(SCC(=O)c2ccccc2)c1,-3.78%
2,COc1ccc(O[C@H]2COCCN(Cc3cccc4c3OCO4)C2)cc1,0.375%
3,CSCC[C@@H](CO)NC(=O)c1sc(-c2ccccc2Cl)nc1C,14.3%
4,Cc1[nH]nc(-c2ccc(F)cc2)c1CC(=O)NCC1CCOCC1,-0.707%
5,Cc1ccsc1C(O)CNS(=O)(=O)Cc1ccc(F)cc1 (stereo unspecified),-4.38%
6,CCOC(=O)N1CCNC(c2cccs2)C1 (stereo unspecified),-147%
7,Cn1cc(N2C[C@@H]3CN(S(=O)(=O)C4CC4)C[C@@H]3C2=O)cn1,1.86%
8,CNC(=O)c1cc2c(nc1NCC1CC1)CCNCC2,-0.966%
9,COC(=O)CC1CCN(C(=O)c2ccccc2-n2nnnc2C)CC1,-7.27%
10,CCc1ccc(-n2nnc(C(=O)O)c2-c2ccccn2)cc1,-1.92%
11,OCCNc1nc(NCCc2ccccc2)nc2nccnc12,5.91%
12,CNC(=O)c1cccnc1Oc1ccccc1,2.84%
13,CCCS(=O)(=O)Nc1ccc2c(c1)OCC(C)(C)C(=O)N2C,-10.8%
14,COCCC(=O)N1CCCC([C@@H]2C[C@H](C(F)F)n3ncnc3N2)C1 (stereo partly specified),-1.28%
15,Cc1c[nH]c(C2CCCN(C(=O)CCc3c(C)n[nH]c3C)C2)n1 (stereo unspecified),4.88%
16,Cc1cc(NCC2CCCCC2)n2ncnc2n1,-2.1%
17,COc1ccccc1C1CNCCN1C(C)=O (stereo unspecified),3.6%
18,COc1cccc(S(=O)(=O)N2C[C@@H](O)[C@H](N(C)C)C2)c1,5.76%
19,Cc1sc2c(C3CCCN(C)C3)nc(C)n2c1C (stereo unspecified),-26.9%
20,N#Cc1cccc(CNc2ccc(F)cc2OCCO)c1,-2.03%
21,COc1cccc(CN(C)CCCn2cnc3c(N)ncnc32)c1,-2.63%
22,O=S(=O)(N1CCCCCC1)N1CCCN(CC2CCCO2)CC1 (stereo unspecified),0.863%
23,CCOCCN1CCN(CC(=O)NC2(C#N)CCCC2)CC1C (stereo unspecified),5.33%

row,Structure (SMILES),cytotoxicity at 10 µM
1,OC1(CNc2ccc(Br)cn2)CCOCC1,6.91%
2,Cc1ccc(C(=O)NC2CCCN(CC(N)=O)C2)c(=O)[nH]1 (stereo unspecified),0.601%
3,CS(=O)(=O)NCc1cccc(COC2CCCCC2)c1,3.12%
4,COCc1ccccc1C(=O)OCc1noc(C)n1,7.01%
5,CCOc1ccc(Cl)c(C(=O)NC(C(N)=O)c2ccccc2)n1 (stereo unspecified),-0.425%
6,Cc1cc(CN(C)CC2CC(C3CCCCC3)=NO2)no1 (stereo unspecified),22.4%
7,CS(=O)(=O)c1ccc2c(c1)N(C(=O)c1cccc(F)c1)CCC2,8.05%
8,O=C(Cc1csc(-c2ccccn2)n1)NCCCN1CCCCCC1=O,1.16%
9,O=C(Nc1ccc(F)cc1)C1CCN(Cc2noc(C3CC3)n2)CC1,4.05%
10,CN(CC1CCC1)C(=O)Nc1cccnc1-n1cncn1,2.86%
11,Cc1cc(C)cc(NC(=O)Cc2c(C)nc3c(c2C)c(=O)[nH]n3C)c1,10.6%
12,CNC(=O)C1Cc2ccccc2CN1CCc1cccs1 (stereo unspecified),-0.837%
13,CNC(=O)C1Cc2ccccc2CN1CCCc1ccccc1 (stereo unspecified),4.23%
14,CCc1nnc(CN2CCN(C(C)=O)CC2)o1,4.39%
15,COCCOCC(C)NC(=O)COc1nn(C)c2nc(C)cc(C)c12 (stereo unspecified),-3.85%
16,CCc1n[nH]c(C2CN(C(=O)Cc3ccc(C)nc3)CCO2)n1 (stereo unspecified),6.97%
17,O=C(NCCc1nnc2n1CCC2)NCC1(c2ccc(F)cc2)CC1,-2.23%
18,CN(Cc1ccc2c(c1)OCO2)Cc1nc(Cc2ccccc2)no1,-2.59%
19,CCN(CC)Cc1ccc(C(=O)NC2CCc3cc(F)ccc32)o1 (stereo unspecified),-9.03%
20,Cc1csc(C2CCCCN2C(=O)CCCn2cccn2)n1 (stereo unspecified),-0.89%
21,Cc1cccc(S(=O)(=O)NC(=O)c2ccc3c(c2)nnn3C)c1,-8.97%
22,Cc1cscc1C(=O)NC1CC(=O)N(C(C)C)C1=O (stereo unspecified),-6.51%
23,COCCSc1ccc(C(C)NC(=O)Nc2cccnc2)cc1 (stereo unspecified),12.3%

row,Structure (SMILES),cytotoxicity at 10 µM
1,CC(NC(=O)c1cccnc1N(C)C)c1ccccc1Cl (stereo unspecified),-4.97%
2,CC(C)N(Cc1ccc(Cl)c(Cl)c1)C(=O)Cn1cncn1,4.19%
3,O=C(NCCC(=O)N1CCCC1)c1ccc(SCc2cccnc2)cc1,8.95%
4,Cc1nnc(CN(C)Cc2nc3c(s2)CCCC3)o1,-1.42%
5,Cc1c(CNC(=O)C2CCCN2C(=O)C2CC2)oc2ccccc12 (stereo unspecified),5.6%
6,Cc1ncc(CN(C)CC(O)c2ccc(OC(F)(F)F)cc2)s1 (stereo unspecified),9.99%
7,CNC(=O)C(C)CN(C)C(=O)Nc1ccc(F)c(-n2cccc2)c1 (stereo unspecified),-2.07%
8,O=C(c1cocn1)N1C[C@H]2CCC[C@@]2(COCc2cccnc2)C1,7.35%
9,COCCN1C[C@H]2[C@@H](C1)N(C(=O)c1cccc(OC)c1)CC[C@H]2OC,3.56%
10,CC(C)C1CN(c2ncccn2)CCC(=O)N1CC1CC1 (stereo unspecified),0.0666%
11,Fc1cccnc1Oc1cc(F)c(CN2CCCC2)c(F)c1,-7.32%
12,O=C(c1ccc(-c2cccc3c2CCNC3)o1)N1CCCC1,3.34%
13,c1c(-c2nc(CN3CCOCC3)no2)nnn1CC1CCCCC1,3.15%
14,Cc1cc(C)n(CC(C)NC(=O)c2cc(C(C)C)on2)n1 (stereo unspecified),0.5%
15,Cc1nc[nH]c1C(=O)N1CCCC2(C1)C(=O)N(C)c1ccccc12 (stereo unspecified),-6.01%
16,OC1(CNCCN2CCCc3ccccc32)CCNC1 (stereo unspecified),7.03%
17,CS(=O)(=O)NCCC(=O)N1Cc2cnc(-c3ccccc3)nc2C1,-4.65%
18,Cc1nn(C)cc1-c1ccnc(N2CCN(c3ccccc3)C(=O)C2)n1,-7.57%
19,Cc1ccc(C(C(=O)N2CCN(C(=O)c3ccc[nH]3)CC2)N(C)C)cc1 (stereo unspecified),-10.7%
20,Cc1noc(C)c1CCCNC(=O)C1CCN(C(=O)C2CC2)CC1,1.23%
21,CCc1nc(C)c(CNC(=O)CCCN2CCCCC2)s1,-4.65%
22,Cc1cc(CN2CCC(C3CCN(CCc4ccccc4)CC3)C2)[nH]n1 (stereo unspecified),9.2%
23,CCCc1nnc(N2C[C@@H](C)[C@@](C)(O)C2)s1,1.22%

row,Structure (SMILES),cytotoxicity at 10 µM
1,COc1cc(-c2nccn2CCn2cccn2)cc2c1OCO2,-3.81%
2,C[C@@H]1CN(C(=O)C2(Cn3cccn3)CC2)C[C@@]1(O)C1CCC1,1.56%
3,Cc1ccccc1N1CCN(C(=O)CSc2ccncc2)CC1=O,6.71%
4,COc1ccc(S(=O)(=O)N[C@H]2CN(C(C)=O)C[C@@H]2C2CC2)cc1C,4.57%
5,OCC1(CC2CC2)CCCN(Cc2cnc(N3CCOCC3)nc2)C1 (stereo unspecified),-0.274%
6,CCN(Cc1cnn(CC)c1)C(=O)CN1C(=O)CCc2ccccc21,-2.17%
7,CCN(CCn1cccn1)C(=O)CN1C(=O)OC[C@@H]1c1ccccc1,-12.1%
8,COCCN1CCCC2(CCN(Cc3noc(C4CCCC4)n3)C2)C1=O (stereo unspecified),3.96%
9,CCCn1cnnc1CNC(=O)C1COc2c(cccc2OC)C1 (stereo unspecified),-1.26%
10,Cn1ccnc1CN1CCC(CCC(=O)Nc2ccccc2Cl)CC1,-3.73%
11,CC(Cn1cncn1)Nc1ccc(-c2nccn2C)nn1 (stereo unspecified),-3.73%
12,CC(CO)CN(Cc1ccccc1)Cc1c[nH]cn1 (stereo unspecified),6.04%
13,CN(C)C(=O)c1nc(CN2CC(Cc3ccccc3)CC2=O)no1 (stereo unspecified),-0.849%
14,CC(C)OCCCNC(=O)[C@@]12CNC[C@@H]1CN(S(C)(=O)=O)C2,6.99%
15,CN(Cc1ncc[nH]1)C(=O)C(C)(C)NC(=O)c1cccs1,11.6%
16,CC(=O)N[C@@H]1CN(C(=O)c2csc(C(C)C)n2)C[C@H]1C(C)C,-6.71%
17,O=C(CCN1CCOC(CNc2cccnn2)C1)NC1CCCCC1 (stereo unspecified),3.09%
18,Cc1cnc2c(S(=O)(=O)NC3CCS(=O)(=O)C3)cccc2c1 (stereo unspecified),-2.28%
19,CN(CC(=O)N1CCC(N(C)c2ccccc2)CC1)c1cnccn1,-6.6%
20,CCc1nnc2n1CCN(Cc1ncc(-c3ccccc3)o1)C2,-3.98%
21,CCOc1ncccc1C(=O)N1CCCC1Cn1cc(C)cn1 (stereo unspecified),0.787%
22,O=C(c1cnc(-c2cnccn2)s1)N1CCCC(n2cccn2)C1 (stereo unspecified),-9.04%
23,CN(Cc1ccc(-n2cccn2)cc1)CC1CCCN1c1cccnn1 (stereo unspecified),-3.98%

row,Structure (SMILES),cytotoxicity at 10 µM
1,Cc1cnn(CC2CCCN2C(=O)CCc2ccc3c(c2)OCO3)c1 (stereo unspecified),-19%
2,Cc1noc(C)c1C(=O)N1CCCN(Cc2cscn2)CC1,-1.56%
3,Cc1ncsc1C(=O)NC1CCN(CC(=O)N(C)c2ccccc2)CC1,1.26%
4,Clc1ccccc1-c1nc(CNC2CCc3ncnn3C2)cs1 (stereo unspecified),-4.28%
5,Cc1cccn2cc(CC(=O)N3CCCC(n4cncn4)C3)nc12 (stereo unspecified),-7.31%
6,CC(Nc1cccc(CN2CCOC2=O)c1)C(=O)N1CCNC1=O (stereo unspecified),-1.63%
7,CNS(=O)(=O)c1ccc(C(=O)NC2CCc3nc(C)cn3C2)o1 (stereo unspecified),-12.3%
8,CC(NC(=O)N(C)Cc1ccsc1)c1ccc2c(c1)NC(=O)CO2 (stereo unspecified),-7.77%
9,Cc1cc(C)n(C2CCCN(C(=O)Cc3csc(C)n3)C2)n1 (stereo unspecified),-10.4%
10,CN(Cc1ncc(C(C)(C)C)o1)C1CCCN(c2cccnn2)C1 (stereo unspecified),-16.1%
11,Cc1cccc(-c2[nH]ncc2CNCC2CCN(CC(C)O)CC2)c1 (stereo unspecified),-10.1%
12,O=C(c1ccc2c(c1)OCO2)N1CCCC(n2cccn2)C1 (stereo unspecified),-8.4%
13,O=S(=O)(c1ccc(Cl)cc1)N1CCc2nc(C3CCNCC3)ncc2C1,-17.3%
14,CCN1CC2(CC1=O)CN(Cc1cnn(C)c1)CCN(C(=O)C(C)C)C2 (stereo unspecified),-15%
15,O=C1[C@H]2CN(Cc3cccs3)C[C@H]2CN1CCN1CCCC1,-12.7%
16,CC(C)OCc1ncn2c1CN(Cc1ccc(F)cc1)CCC2,1.39%
17,CCSCCNC(=O)c1ccc(S(=O)(=O)N2C[C@H]3C[C@@H]2CN3)cc1,-1.98%
18,O=C(Nc1cccnc1)[C@H]1C[C@H]2CN(C(=O)NC3CCCC3)C[C@@H]1O2,2.96%
19,CCOC(=O)N1CCC(n2cc3[nH]cccc-3c2=O)CC1,3.6%
